Results published in ChEMBL document CHEMBL4371006, “Discovery of N-[4-(Quinolin-4-yloxy)phenyl]benzenesulfonamides as Novel AXL Kinase Inhibitors” (J Med Chem, 2018).
pIC50: −log10 of the molar value. Active and inactive are the calls of the source. The calls are words filed in the database; no cut-off is given here.

Experiments:
[1] = molecular target: Tyrosine-protein kinase ABL1 (Homo sapiens) (UniProt P00519); experiment: Inhibition of ABL (unknown origin) using biotinylated peptide as substrate at 10 uM by TR-FRET assay relative to control
Chain of Tyrosine-protein kinase ABL1 (Homo sapiens) (P00519 whole entry): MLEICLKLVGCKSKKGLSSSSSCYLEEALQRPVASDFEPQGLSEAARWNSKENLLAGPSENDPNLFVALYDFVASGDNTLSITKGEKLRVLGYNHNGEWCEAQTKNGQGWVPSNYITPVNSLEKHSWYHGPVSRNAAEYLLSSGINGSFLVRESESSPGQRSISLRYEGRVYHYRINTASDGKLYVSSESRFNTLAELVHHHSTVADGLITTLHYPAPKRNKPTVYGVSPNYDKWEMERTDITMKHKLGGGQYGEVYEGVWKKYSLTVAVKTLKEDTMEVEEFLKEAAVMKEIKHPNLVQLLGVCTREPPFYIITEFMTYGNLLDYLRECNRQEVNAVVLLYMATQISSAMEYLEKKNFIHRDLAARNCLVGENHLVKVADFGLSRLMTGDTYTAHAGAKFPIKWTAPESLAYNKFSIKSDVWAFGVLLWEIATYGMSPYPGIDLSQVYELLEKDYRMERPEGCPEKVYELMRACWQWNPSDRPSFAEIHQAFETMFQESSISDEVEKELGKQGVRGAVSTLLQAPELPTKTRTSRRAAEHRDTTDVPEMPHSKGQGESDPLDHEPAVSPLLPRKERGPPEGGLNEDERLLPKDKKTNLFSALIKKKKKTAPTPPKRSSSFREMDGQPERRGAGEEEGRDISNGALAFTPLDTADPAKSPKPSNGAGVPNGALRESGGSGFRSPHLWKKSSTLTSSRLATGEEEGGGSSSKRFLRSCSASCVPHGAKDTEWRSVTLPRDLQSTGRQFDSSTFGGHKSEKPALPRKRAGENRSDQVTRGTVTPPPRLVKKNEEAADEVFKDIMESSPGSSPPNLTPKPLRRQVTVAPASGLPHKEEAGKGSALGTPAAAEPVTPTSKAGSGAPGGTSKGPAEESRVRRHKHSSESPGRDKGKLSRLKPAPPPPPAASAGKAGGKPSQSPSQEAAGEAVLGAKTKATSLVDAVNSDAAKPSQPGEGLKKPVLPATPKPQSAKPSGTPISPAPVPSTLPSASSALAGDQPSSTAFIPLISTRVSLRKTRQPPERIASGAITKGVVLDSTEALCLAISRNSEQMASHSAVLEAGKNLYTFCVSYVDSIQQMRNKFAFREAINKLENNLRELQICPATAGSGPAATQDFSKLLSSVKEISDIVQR

[2] = molecular target: Mast/stem cell growth factor receptor Kit (Homo sapiens) (UniProt P10721); experiment: Inhibition of cKIT (unknown origin) using biotinylated peptide as substrate at 10 uM by TR-FRET assay relative to control
Chain of Mast/stem cell growth factor receptor Kit (Homo sapiens) (P10721 whole entry): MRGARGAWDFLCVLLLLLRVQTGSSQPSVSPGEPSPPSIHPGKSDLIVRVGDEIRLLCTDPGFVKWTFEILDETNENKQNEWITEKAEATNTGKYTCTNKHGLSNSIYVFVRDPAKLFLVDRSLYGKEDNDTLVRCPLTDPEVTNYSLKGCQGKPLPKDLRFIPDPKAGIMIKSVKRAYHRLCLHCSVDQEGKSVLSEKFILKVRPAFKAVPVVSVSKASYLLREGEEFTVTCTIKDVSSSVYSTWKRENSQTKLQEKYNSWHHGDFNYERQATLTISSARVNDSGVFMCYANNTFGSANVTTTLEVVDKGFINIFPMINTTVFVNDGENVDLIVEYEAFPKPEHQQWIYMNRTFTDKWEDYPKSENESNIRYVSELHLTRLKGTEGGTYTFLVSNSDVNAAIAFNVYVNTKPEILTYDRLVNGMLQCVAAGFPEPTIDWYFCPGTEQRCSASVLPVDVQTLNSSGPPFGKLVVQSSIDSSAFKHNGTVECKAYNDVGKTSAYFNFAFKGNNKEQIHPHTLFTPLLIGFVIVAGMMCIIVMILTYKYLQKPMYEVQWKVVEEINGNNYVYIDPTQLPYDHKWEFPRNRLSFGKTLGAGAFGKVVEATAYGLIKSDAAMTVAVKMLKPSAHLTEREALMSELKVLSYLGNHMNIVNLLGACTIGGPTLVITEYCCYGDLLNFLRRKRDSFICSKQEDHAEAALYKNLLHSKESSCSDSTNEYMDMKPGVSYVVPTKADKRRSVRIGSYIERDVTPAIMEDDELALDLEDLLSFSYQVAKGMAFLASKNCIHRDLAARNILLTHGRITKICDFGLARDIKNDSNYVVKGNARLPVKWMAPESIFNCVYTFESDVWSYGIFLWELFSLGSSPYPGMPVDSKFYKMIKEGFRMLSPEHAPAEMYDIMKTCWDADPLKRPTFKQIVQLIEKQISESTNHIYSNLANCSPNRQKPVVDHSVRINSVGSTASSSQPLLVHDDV

[3] = molecular target: Angiopoietin-1 receptor (Homo sapiens) (UniProt Q02763); experiment: Inhibition of TIE2 (unknown origin) using biotinylated peptide as substrate at 10 uM by TR-FRET assay relative to control
Chain of Angiopoietin-1 receptor (Homo sapiens) (Q02763 whole entry): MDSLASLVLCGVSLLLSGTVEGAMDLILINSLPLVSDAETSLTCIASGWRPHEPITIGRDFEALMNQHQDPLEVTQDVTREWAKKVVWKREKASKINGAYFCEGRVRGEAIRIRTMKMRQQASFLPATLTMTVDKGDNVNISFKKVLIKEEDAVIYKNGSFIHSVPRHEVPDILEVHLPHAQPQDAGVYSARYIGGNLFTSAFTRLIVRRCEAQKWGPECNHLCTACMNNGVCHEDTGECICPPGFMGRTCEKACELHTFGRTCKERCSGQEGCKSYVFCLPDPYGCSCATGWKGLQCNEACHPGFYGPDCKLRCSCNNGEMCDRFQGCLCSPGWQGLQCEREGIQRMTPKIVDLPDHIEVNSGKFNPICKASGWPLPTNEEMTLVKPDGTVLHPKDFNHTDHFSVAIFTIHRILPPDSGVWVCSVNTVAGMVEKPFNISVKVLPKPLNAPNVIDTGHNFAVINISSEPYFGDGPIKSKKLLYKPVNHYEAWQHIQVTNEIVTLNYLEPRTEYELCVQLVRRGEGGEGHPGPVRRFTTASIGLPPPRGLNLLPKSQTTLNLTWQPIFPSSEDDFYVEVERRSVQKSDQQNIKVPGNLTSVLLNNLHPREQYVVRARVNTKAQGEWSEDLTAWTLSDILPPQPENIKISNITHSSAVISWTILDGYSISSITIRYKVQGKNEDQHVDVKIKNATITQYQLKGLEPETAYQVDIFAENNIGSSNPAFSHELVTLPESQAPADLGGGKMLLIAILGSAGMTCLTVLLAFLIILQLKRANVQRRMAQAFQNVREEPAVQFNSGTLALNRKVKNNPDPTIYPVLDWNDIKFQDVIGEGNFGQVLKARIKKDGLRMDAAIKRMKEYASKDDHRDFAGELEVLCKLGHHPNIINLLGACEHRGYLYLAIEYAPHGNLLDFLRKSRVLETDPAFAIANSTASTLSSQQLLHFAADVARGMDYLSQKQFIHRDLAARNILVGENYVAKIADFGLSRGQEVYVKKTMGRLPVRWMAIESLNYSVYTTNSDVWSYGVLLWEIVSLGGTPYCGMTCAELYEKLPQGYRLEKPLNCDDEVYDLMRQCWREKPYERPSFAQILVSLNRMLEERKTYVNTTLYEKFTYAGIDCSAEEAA

[4] = molecular target: Vascular endothelial growth factor receptor 2 (Homo sapiens) (UniProt P35968); experiment: Inhibition of VEGFR2 (unknown origin) using fluorescence labeled peptide as substrate at 10 uM by IMAP assay relative to control
Chain of Vascular endothelial growth factor receptor 2 (Homo sapiens) (P35968 whole entry): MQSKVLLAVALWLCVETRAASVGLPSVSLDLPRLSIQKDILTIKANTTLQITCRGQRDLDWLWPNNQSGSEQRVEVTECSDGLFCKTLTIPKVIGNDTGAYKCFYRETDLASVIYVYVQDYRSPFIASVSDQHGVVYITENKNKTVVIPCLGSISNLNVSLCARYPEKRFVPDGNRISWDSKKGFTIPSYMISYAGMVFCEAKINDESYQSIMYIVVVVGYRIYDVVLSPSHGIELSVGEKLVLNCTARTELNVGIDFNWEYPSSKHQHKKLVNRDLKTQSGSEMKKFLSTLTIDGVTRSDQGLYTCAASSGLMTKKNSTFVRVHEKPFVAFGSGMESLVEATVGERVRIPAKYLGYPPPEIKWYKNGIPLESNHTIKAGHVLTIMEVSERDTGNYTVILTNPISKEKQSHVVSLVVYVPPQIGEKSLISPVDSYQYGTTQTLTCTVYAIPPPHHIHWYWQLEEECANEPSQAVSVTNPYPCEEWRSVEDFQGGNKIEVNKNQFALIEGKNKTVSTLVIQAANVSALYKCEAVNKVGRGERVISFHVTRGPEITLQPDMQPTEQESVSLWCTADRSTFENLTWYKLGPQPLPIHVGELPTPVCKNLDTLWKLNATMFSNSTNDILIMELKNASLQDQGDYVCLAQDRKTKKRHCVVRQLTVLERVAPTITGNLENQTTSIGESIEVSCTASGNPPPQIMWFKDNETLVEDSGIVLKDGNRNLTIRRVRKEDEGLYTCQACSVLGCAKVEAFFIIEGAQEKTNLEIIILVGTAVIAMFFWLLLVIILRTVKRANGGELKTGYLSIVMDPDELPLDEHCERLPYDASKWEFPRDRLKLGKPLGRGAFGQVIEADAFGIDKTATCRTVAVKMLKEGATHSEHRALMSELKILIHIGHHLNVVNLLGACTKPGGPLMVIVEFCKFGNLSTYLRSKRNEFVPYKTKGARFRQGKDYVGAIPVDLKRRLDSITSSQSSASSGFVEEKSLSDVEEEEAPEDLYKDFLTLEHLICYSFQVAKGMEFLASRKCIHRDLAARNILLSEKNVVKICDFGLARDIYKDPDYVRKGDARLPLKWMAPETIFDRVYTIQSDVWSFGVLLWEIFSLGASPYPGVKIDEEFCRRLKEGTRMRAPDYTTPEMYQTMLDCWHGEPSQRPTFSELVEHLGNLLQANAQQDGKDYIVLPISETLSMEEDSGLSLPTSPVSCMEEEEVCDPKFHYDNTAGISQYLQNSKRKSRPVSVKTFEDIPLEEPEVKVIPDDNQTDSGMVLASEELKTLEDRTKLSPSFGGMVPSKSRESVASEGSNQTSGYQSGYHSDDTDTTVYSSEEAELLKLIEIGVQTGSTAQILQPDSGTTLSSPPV
In short: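 IMAP fluorescence-polarization kinase assay at 10 µmol/L compound, run in triplicate by a contract lab. A fluorescently labeled substrate peptide is phosphorylated, then nanoparticles carrying trivalent metal bind the phosphopeptide and slow its rotation. Read-out is fluorescence polarization, expressed as percent inhibition.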

[5] = molecular target: Vascular endothelial growth factor receptor 2 (Homo sapiens) (UniProt P35968); experiment: Inhibition of VEGFR2 (unknown origin) using biotinylated peptide as substrate at 10 uM by TR-FRET assay relative to control
[6] = tested on: MDA-MB-231; experiment: Anti-invasive activity against human MDA-MB-231 cells up to 3 uM after 5 hrs by matrigel assay; format: functional, cell-based
In short: (§1)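 MDA-MB-231 cells (7000/well) seeded on polymerized 3 mg/mL Matrigel (set ≥16 h at 37°C) in serum-free medium; inhibitor added at seeding, aggregates forming over 5 h.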

[7] = tested on: MDA-MB-231; experiment: Antimigratory activity against human MDA-MB-231 cells assessed as inhibition of large cell aggregate formation after 5 hrs by matrigel assay; format: functional, cell-based; details: MDA-MB-231, 5 h; in short: as §1
[8] = Permeability of the compound in 0.025 M phosphate buffer at pH 7.4 assessed drug flux level after 5 hrs by PAMPA; format: ADME; details: pH 7.4, 5 h
In short: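 PAMPA: donor at 0.5 mM in pH 7.4 0.025 M phosphate buffer, diluted from 1 mM DMSO stock. Filters are coated with 1% phosphatidylcholine in dodecane, and the acceptor is 50% DMSO in phosphate buffer. Incubated 5 h at room temperature with gentle shaking. Donor and acceptor are analyzed by HPLC-UV to calculate Papp. Three plates were run on different days.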

[9] = Stability in mouse plasma assessed as parent compound remaining; format: ADME, cell-free
[10] = AUC (0 to tz) in mouse at 1 to 2 mg/kg, iv by LC/MS/MS analysis; format: ADME, organism-based; details: in vivo
In short: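 Male ICR mice (27 ± 5 g, n = 3) dosed iv via tail vein at 2 or 1 mg/kg in 30% PEG400/5% ethanol in water. Jugular blood (0.3 mL, heparin) sampled at set times over 24 h or more; plasma separated, acetonitrile-precipitated, drug quantified by LC/MS/MS; parameters from noncompartmental-type software estimation.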

[11] = Clearance in mouse at 1 to 2 mg/kg, iv by LC/MS/MS analysis; format: ADME, organism-based; details: in vivo
[12] = Toxicity in mouse assessed as drug tolerability at 300 mg/kg, po; format: organism-based; details: in vivo
[13] = Apparent half-life of the terminal disposition phase in mouse at 3 mg/kg, iv by LC/MS/MS analysis; details: in vivo, read-out: t1/2 lambda z (converted)
[14] = molecular target: Non-receptor tyrosine-protein kinase TNK1 (Homo sapiens, UniProt Q13470); experiment: Binding affinity to TNK1 in SILAC-labeled human MDA-MB-231 cells lysate by mass spectrometry based kinAffinity assay; format: subcellular
In short: (§2)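 MDA-MB-231 lysate applied to KinAffinity matrix of immobilized broadband kinase inhibitors at graded densities to obtain BC50 per target. Competition then run with increasing free compound to give CC50; Kd derived by Cheng-Prusoff. Two competition experiments in parallel to check equilibrium, one with lysate pre-incubated with compound before adding matrix. Quantitation by mass spectrometry.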

[15] = molecular target: Receptor-interacting serine/threonine-protein kinase 2 (Homo sapiens, UniProt O43353); experiment: Binding affinity to RIPK2 in SILAC-labeled human MDA-MB-231 cells lysate by mass spectrometry based kinAffinity assay; format: subcellular; in short: as §2
[16] = molecular target: Activin receptor type-1 (Homo sapiens, UniProt Q04771); experiment: Binding affinity to ACVR1 in SILAC-labeled human MDA-MB-231 cells lysate by mass spectrometry based kinAffinity assay; format: subcellular
In short: (§3)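 Chemical proteomics: MDA-MB-231 lysate bound to matrix of immobilized broad kinase inhibitors at several densities (BC50), then competed with increasing free compound (CC50); proteins quantified by mass spectrometry, Kd via Cheng-Prusoff. Two competition formats run in parallel to check equilibrium.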

[17] = molecular target: Serine/threonine-protein kinase PLK4 (Homo sapiens, UniProt O00444); experiment: Binding affinity to PLK4 in SILAC-labeled human MDA-MB-231 cells lysate by mass spectrometry based kinAffinity assay; format: subcellular; in short: as §2
[18] = molecular target: Aurora kinase B (Homo sapiens, UniProt Q96GD4); experiment: Binding affinity to AURKB in SILAC-labeled human MDA-MB-231 cells lysate by mass spectrometry based kinAffinity assay; format: subcellular; in short: as §3
[19] = molecular target: Tyrosine-protein kinase CSK (Homo sapiens, UniProt P41240); experiment: Binding affinity to CSK in SILAC-labeled human MDA-MB-231 cells lysate by mass spectrometry based kinAffinity assay; format: subcellular; in short: as §3
[20] = molecular target: Tyrosine-protein kinase Fer (Homo sapiens, UniProt P16591); experiment: Binding affinity to FER in SILAC-labeled human MDA-MB-231 cells lysate by mass spectrometry based kinAffinity assay; format: subcellular; in short: as §3
[21] = molecular target: Serine/threonine-protein kinase/endoribonuclease IRE1 (Homo sapiens, UniProt O75460); experiment: Binding affinity to IRE1 in SILAC-labeled human MDA-MB-231 cells lysate by mass spectrometry based kinAffinity assay; format: subcellular; in short: as §3
[22] = molecular target: Aurora kinase A (Homo sapiens, UniProt O14965); experiment: Binding affinity to AURKA in SILAC-labeled human MDA-MB-231 cells lysate by mass spectrometry based kinAffinity assay; format: subcellular; in short: as §3
[23] = molecular target: 5'-AMP-activated protein kinase subunit beta-2 (Homo sapiens, UniProt O43741); experiment: Binding affinity to PRKAB2 in SILAC-labeled human MDA-MB-231 cells lysate by mass spectrometry based kinAffinity assay; format: subcellular; in short: as §2
[24] = molecular target: 5'-AMP-activated protein kinase subunit beta-1 (Homo sapiens, UniProt Q9Y478); experiment: Binding affinity to PRKAB1 in SILAC-labeled human MDA-MB-231 cells lysate by mass spectrometry based kinAffinity assay; format: subcellular; in short: as §2
Chain of 5'-AMP-activated protein kinase subunit beta-1 (Q9Y478 whole entry): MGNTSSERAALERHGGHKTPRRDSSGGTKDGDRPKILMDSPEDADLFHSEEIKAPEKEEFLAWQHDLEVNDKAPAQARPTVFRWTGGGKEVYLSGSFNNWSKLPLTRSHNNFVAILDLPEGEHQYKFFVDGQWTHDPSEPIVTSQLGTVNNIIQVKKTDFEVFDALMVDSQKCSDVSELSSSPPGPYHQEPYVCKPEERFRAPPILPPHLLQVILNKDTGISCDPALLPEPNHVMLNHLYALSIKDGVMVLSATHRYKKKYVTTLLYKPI

[25] = molecular target: MAP/microtubule affinity-regulating kinase 3 (Homo sapiens, UniProt P27448); experiment: Binding affinity to MARK3 in SILAC-labeled human MDA-MB-231 cells lysate by mass spectrometry based kinAffinity assay; format: subcellular; in short: as §3
[26] = molecular target: Mitogen-activated protein kinase kinase kinase 2 (Homo sapiens, UniProt Q9Y2U5); experiment: Binding affinity to MAP3K2 in SILAC-labeled human MDA-MB-231 cells lysate by mass spectrometry based kinAffinity assay; format: subcellular; in short: as §3

Row | Efficacy [1] [%] | Efficacy [2] [%] | Efficacy [3] [%] | Efficacy [4] [%] | Efficacy [5] [%] | pIC50 [7] | Kd(free) [14] [nM] | Kd(free) [15] [nM] | Kd(free) [16] [nM] | Kd(free) [17] [nM] | Kd(free) [18] [nM] | Kd(free) [19] [nM] | Kd(free) [20] [nM] | SMILES | inhibition [6] | permeability [8] [%] | Stability [9] [%] | AUC [10] [ng·h/mL] | clearance [11] [mL/min/kg] | Activity [12] | half-life [13] [h] | further results
1 | 83 to 100 | 83 to 100 | 83 to 100 | 83 to 100 | 83 to 100 | 6.81 | 14 | 17 | > 70 | 48 | 34 | 30 | 304 | COc1cc2c(Oc3ccc(NS(=O)(=O)c4c(F)cccc4F)cc3F)ccnc2cc1OCCCN1CCN(C)CC1 | Active |  |  |  |  |  |  | Kd(free) [21]: 243 nM; Kd(free) [22]: 146 nM; Kd(free) [23]: 1907 nM; Kd(free) [24]: 2279 nM; Kd(free) [25]: 5622 nM; Kd(free) [26]: 5518 nM
2 | 83 to 100 | 83 to 100 | 83 to 100 | 83 to 100 | 83 to 100 | 6.80 | 24 | 43 | 52 | 53 | > 69 | 270 | 679 | COc1cc2c(Oc3ccc(NS(=O)(=O)c4cc(F)ccc4F)cc3F)ccnc2cc1OCCCN1CCN(C)CC1 | Active | 24.3 | 108 | 1430 | 6.67 | Non-Toxic | 18.7 | Kd(free) [21]: 723 nM; Kd(free) [22]: 847 nM; Kd(free) [23]: 969 nM; Kd(free) [24]: 1257 nM; Kd(free) [25]: 3854 nM; Kd(free) [26]: 4396 nM
3 | 83 to 100 | 83 to 100 | 83 to 100 | 83 to 100 | 83 to 100 | 6.80 |  |  |  |  |  |  |  | COc1cc2c(Oc3ccc(NS(=O)(=O)c4ccccc4C(F)(F)F)cc3F)ccnc2cc1OCCCN1CCN(C)CC1 | Active |  |  |  |  |  |  | 

Row | SMILES | Efficacy [1] [%] | Efficacy [2] [%] | Efficacy [3] [%] | Efficacy [4] [%] | Efficacy [5] [%] | pIC50 [7] | Kd(free) [14] [nM] | Kd(free) [15] [nM] | Kd(free) [16] [nM] | Kd(free) [17] [nM] | Kd(free) [18] [nM] | Kd(free) [19] [nM] | Kd(free) [20] [nM] | inhibition [6] | permeability [8] [%] | Stability [9] [%] | AUC [10] [ng·h/mL] | clearance [11] [mL/min/kg] | Activity [12] | half-life [13] [h] | further results
4 | COc1cc2c(Oc3ccc(NS(=O)(=O)c4cc(F)ccc4F)cc3F)ccnc2cc1OCCCN1CCCC(C)C1 (stereo unspecified) | 83 to 100 | 83 to 100 | 83 to 100 | 83 to 100 | 83 to 100 | 6.73 |  |  |  |  |  |  |  | Active | 46.1 | 98.8 | 669 | 11.7 | Non-Toxic | 8.5 | 
